The values below come from ChEMBL document CHEMBL1148193, “Cytotoxic pyrroloiminoquinones from four new species of South African latrunculid sponges” (J Nat Prod, 2004).

Experiment [1] deals with T1, DNA topoisomerase 1 (Homo sapiens) (UniProt P11387).
T1 sequence (whole entry): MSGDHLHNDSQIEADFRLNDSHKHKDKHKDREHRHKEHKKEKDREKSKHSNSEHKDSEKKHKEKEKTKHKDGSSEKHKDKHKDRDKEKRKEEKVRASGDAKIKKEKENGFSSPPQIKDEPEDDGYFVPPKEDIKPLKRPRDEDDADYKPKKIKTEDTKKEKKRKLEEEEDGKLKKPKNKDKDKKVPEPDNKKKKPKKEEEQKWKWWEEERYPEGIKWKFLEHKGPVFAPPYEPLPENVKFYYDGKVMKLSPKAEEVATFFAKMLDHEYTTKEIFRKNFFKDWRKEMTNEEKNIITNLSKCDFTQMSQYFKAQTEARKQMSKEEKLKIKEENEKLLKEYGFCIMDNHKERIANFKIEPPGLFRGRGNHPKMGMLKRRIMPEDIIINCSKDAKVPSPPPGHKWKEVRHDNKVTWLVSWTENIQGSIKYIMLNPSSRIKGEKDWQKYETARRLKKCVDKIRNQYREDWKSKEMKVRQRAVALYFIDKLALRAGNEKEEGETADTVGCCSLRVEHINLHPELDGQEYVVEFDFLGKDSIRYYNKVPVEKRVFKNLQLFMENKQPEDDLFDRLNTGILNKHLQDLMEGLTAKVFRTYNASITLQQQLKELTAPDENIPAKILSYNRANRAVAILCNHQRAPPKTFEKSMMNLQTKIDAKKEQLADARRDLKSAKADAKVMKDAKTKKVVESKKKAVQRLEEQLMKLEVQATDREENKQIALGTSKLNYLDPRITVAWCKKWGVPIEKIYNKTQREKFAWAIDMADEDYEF
The experiment in a line: Inhibition of topoisomerase 1-mediated relaxation of supercoiled DNA assessed as DNA cleavage at 500 uM relative to control. On the set-up: scale not given: the % may be the effect or the level left. In outline:
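Radiolabeled supercoiled rf M13 mp19 DNA with purified topoisomerase I (80-120 ng) in Tris-HCl 50 mM pH 7.5, KCl 85 mM, MgCl2 10 mM, EDTA 0.5 mM, BSA 30 μg/mL, DTT 2 mM. Compound in DMSO, 30 °C for 30 min, then proteinase K/SDS at 37 °C for 60 min. 0.8% agarose gel, bands excised and scintillation counted. % cleaved from nicked plus linear bands over total, minus endogenous cleavage. 9-aminocamptothecin as reference.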

Experiment [2] deals with HCT-116. The experiment in a line: Cytotoxicity against human HCT116 cells after 72 hrs by MTS assay. Format: functional, cell-based. The conditions noted are these: HCT-116, 72 h. The procedure, abridged:
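HCT-116 colon tumor cells plated and incubated overnight at 37 °C, then given serially diluted samples in DMSO for a further 72 h. Etoposide as positive control and DMSO as negative control. MTS/PMS added for 3 h, absorbance read at 490 nm, IC50 derived from serial dilution data.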

Experiment [3] has as its system Salmonidae. As to the kind of experiment: Displacement of ethidium bromide form salmon testes sperm DNA by fluorescence plate reader. The procedure, abridged: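 Salmon testes sperm DNA (25 μg mL⁻¹) with ethidium bromide (0.5 μg mL⁻¹) in TE, compound final concentrations 100 to 0.01 μM in tenfold steps. n = 4 per dose, n = 8 for controls. Fluorescence measured, background EtBr subtracted and divided by the DNA+EtBr control. KS is the concentration giving 50% fluorescence decrease.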

The target of experiment [4] is T1, DNA topoisomerase 1 (Homo sapiens). As to the kind of experiment: Inhibition of topoisomerase 1-mediated relaxation of supercoiled DNA assessed as DNA cleavage at 9 uM relative to control. On the set-up: scale not given: the % may be the effect or the level left. The procedure, abridged:
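Radiolabelled supercoiled rf M13 mp19 DNA (500 ng) and purified topoisomerase I (80-120 ng) in Tris-HCl 50 mM pH 7.5, KCl 85 mM, MgCl2 10 mM, EDTA 0.5 mM, BSA 30 µg/mL, DTT 2 mM. Compound added in DMSO; 30 °C, 30 min. Proteinase K/SDS stop (37 °C, 60 min). Bands resolved on 0.8% agarose, excised and scintillation-counted. Nicked+linear counts taken as % of total, minus endogenous cleavage.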

Regarding `Cn1cc2c3c1C(=O)c1[nH]cc(-c4ccc(O)cc4)c1C3=[N+]([O-])CC2`, the Activity in experiment [1] came out at 26%. In experiment [2], this molecule showed an IC50 of 16500 nM. Moreover, the Ks in experiment [3] came to 30 µM.

Regarding `O=C1C(Br)=CC2(C=C1Br)CCNC1=C2C2=NCCc3c(Br)[nH]c(c32)C1=O`, in experiment [2], it took 77 nM to reach half-maximal inhibition (IC50).

`O=C1C2=C(C3=NCCc4c(Br)[nH]c1c43)C1(C=CN2)C=C(Br)C(O)C(Br)=C1` (stereo not given) had a 50% inhibitory concentration (IC50) in experiment [2] of 222 nM.

For `O=C1C2=C(C3=NCCc4c(Br)[nH]c1c43)C1(C=C(Br)C(O)C(Br)=C1)CCN2` (stereo not given), in experiment [2], half-maximal inhibition (IC50) was put at 645 nM.

Molecule `COC1[C@H]2C(=O)C=C3S[C@H]4C[C@]31C1=C(N4)C(=O)c3[nH]cc4c3C1=[N+]2CC4` (stereo not given in full) registered an IC50 in experiment [2] of 232 nM.

`O=C1C2=C(C3=NCCc4c[nH]c1c43)C1(C=CN2)C=C(Br)C(O)C(Br)=C1` (stereo not given) gave an IC50 in experiment [2] of 197 nM.

On to `O=C1c2[nH]cc3c2C(=[N+](O)CC3)c2c(-c3ccc(O)cc3)c[nH]c21`, for which, in experiment [1], the Activity was 45%. This molecule also registered an IC50 in experiment [2] of 128000 nM. This molecule yielded a Ks in experiment [3] of 20 µM.

In experiment [2], `O=C1C2=C3C4=[N+](CCc5c(Br)[nH]c1c54)C1C(O)C(Br)=CC3(CCN2)C1O` (stereo not given) came in with an IC50 of 12500 nM.

As to `NC1[C@H]2C(=O)C=C3S[C@H]4C[C@]31C1=C(N4)C(=O)c3[nH]cc4c3C1=[N+]2CC4` (stereo not given in full), the IC50 in experiment [2] is 119 nM.

Turning to `CC[C@@]1(O)C(=O)OCc2c1cc1n(c2=O)Cc2cc3c(N)cccc3nc2-1`, the Activity in experiment [4] is 87%.

With `O=C1c2[nH]cc3c2C(=NCC3)c2c(-c3c[nH]c4ccccc34)c[nH]c21`, the Ks in experiment [3] was 20 µM.

For `CN1CCc2c[nH]c3c2C1=CC(=O)C3=O` [DAMIRONE B], the IC50 in experiment [2] is 3100 nM.

The molecule `O=C1C2=C(C3=NCCc4c[nH]c1c43)C1(C=C(Br)C(O)C(Br)=C1)CCN2` (stereo not given) [DIHYDRODISCORHABDIN C] came in with an IC50 in experiment [2] of 323 nM.

In experiment [2], `O=C1C2=C3C4=[N+](CCc5c[nH]c1c54)[C@H]1C[C@@]34C[C@@H](N2)SC4=CC1=O` [DISCORHABDIN D] gave an IC50 of 595 nM.

With `O=C1C=CC23CC(NC4=C2C2=NCCc5c[nH]c(c52)C4=O)SC3=C1` (stereo not given) [DISCORHABDIN G], 327 nM corresponded to half-maximal inhibition in experiment [2] (IC50).

With `O=C(O)CNC1C2C(=O)C=C3SC4CC31C1=C(N4)C(=O)c3[nH]cc4c3C1=[N+]2CC4` (stereo not given) [DISCORHABDIN N], half-maximal inhibition in experiment [2] (IC50) was put at 2250 nM.

In experiment [2], `O=C1C2=C3C4=[N+](CCc5c[nH]c1c54)C1CC3(C=C(Br)C1O)CCN2` (stereo not given) [DISCORHABDIN V] had an IC50 of 1270 nM.

Take `O=C1C[C@H]2S[C@H]3C[C@]2(C=C1Br)C1=C(N3)C(=O)c2[nH]cc3c2C1=NCC3` [DISCORHABDINE A]: the IC50 in experiment [2] came out at 7 nM.

Turning to `C[N+]1=C2C=C(N)C(=O)c3[nH]cc(c32)CC1` [MAKALUVAMINE C], the midpoint of inhibition in experiment [2], the IC50, lay at 1090 nM.

In turn, `CN1CCc2c[nH]c(C(=O)O)c2C1=O` [MAKALUVIC ACID A] showed an IC50 in experiment [2] of 28400 nM.

`O=C1c2[nH]cc3c2C(=NCC3)c2c(-c3ccc(O)cc3)c[nH]c21` [TSITSIKAMMAMINE A]: the Activity in experiment [1] came to 59%. The molecule also displayed an IC50 in experiment [2] of 1410 nM. In addition, the Ks in experiment [3] stood at 15 µM.

As for `Cn1cc2c3c1C(=O)c1[nH]cc(-c4ccc(O)cc4)c1C3=NCC2` [TSITSIKAMMAMINE B], in experiment [1], the Activity is 27%. The same molecule yielded a half-maximal inhibitory concentration (IC50) in experiment [2] of 2380 nM. In experiment [3], this molecule returned a Ks of 45 µM.
